TAAR1 antag – human TAAR1 antagonism; CHO RD-HGA16 TAAR1, Fluo-8 calcium fluorescence, antagonist; inhibition, % at 3 µM; hit rate 1.5% among 360,000; AID 624466;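 active = inhibition above a per-plate cutoff, the mean inhibition of test compounds on that plate plus 3 SD, cut at about 49% in these data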;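 also: 0% = DMSO plus EC80 beta-PEA response and 100% = DMSO alone without agonist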
Target sequence (Q96RJ0 whole entry, looked up): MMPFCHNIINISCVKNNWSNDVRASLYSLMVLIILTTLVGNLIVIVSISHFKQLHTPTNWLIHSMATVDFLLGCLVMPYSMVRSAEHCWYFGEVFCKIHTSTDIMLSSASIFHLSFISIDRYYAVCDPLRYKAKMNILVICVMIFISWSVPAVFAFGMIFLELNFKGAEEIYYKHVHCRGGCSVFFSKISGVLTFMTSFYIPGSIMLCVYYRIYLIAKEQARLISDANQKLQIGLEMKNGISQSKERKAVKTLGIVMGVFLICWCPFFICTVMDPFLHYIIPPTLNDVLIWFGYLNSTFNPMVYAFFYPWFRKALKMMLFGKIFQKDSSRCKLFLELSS
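Test system: hTAAR1-expressing CHO RD-HGA16 cells, Gα16-coupled; Probe or stimulus: EC80 β-phenethylamine stimulus; Compound dosing: single nominal final test compound concentration of 3 µM; Timing: 140 s kinetic read after compound, 140 s after agonist; Signal: Fluo-8 calcium-sensitive fluorescence; Measure: % inhibition of agonist calcium response; Controls: DMSO and EC80 PEA controls.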
OX1R antag-1 – antagonists of human orexin 1 receptor; O43613; CHO/OX1R cells, Fluo-8 calcium fluorescence, orexin A; inhibition, % at 5 µM; hit rate 0.43% among 330,000;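 active = inhibition above its plate's threshold, mean inhibition of all tested compounds on the plate plus 3 SD, cut at about 37% in these data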;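 also: 0% = orexin A challenge wells and 100% = SB-334867-A antagonist wells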
TAAR1 agonist – human TAAR1 agonism; activation, % at 3 µM; AID 624467; Q96RJ0; hit rate 0.99% among 360,000; CHO RD-HGA16 TAAR1, Fluo-8 calcium fluorescence; vehicle wells 0%, saturating PEA agonist 100%;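 active = activation above the mean activation of all test compounds in the run plus 3 SD, cut at about 38% in these data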
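Signal – calcium-sensitive Fluo-8 signal, excitation 470-495, emission 515-575 nm · System – RD-HGA16 (CHO) cells co-expressing Gα16 and hTAAR1 · Incubation – 17-24 h seeding, 75 min 37 °C dye, 30 min RT · Compound dosing – 3 µM single concentration · Repeats – no replicates (n 1)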
GPR7 antag – human neuropeptides B/W receptor 1 antagonism; P48145; GPR7-expressing cells, fluorescence antagonist assay; inhibition, % at 4.4 µM; hit rate 1.1% among 290,000; in the data active = inhibition above about 16%, passing the limit was not always enough;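 also: cells stimulated with the agonist NPW; 0% = agonist with vehicle and 100% = vehicle without agonist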
Target sequence (P48145 whole entry, looked up): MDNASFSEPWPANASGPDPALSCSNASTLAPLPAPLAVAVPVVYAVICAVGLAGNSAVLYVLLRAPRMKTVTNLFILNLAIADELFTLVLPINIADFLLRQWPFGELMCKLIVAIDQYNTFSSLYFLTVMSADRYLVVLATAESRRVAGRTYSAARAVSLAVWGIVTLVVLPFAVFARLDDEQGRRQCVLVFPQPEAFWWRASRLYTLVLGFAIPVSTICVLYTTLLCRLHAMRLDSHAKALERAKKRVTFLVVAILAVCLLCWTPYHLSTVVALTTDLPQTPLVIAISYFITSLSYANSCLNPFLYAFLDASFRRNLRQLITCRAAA
OX1R antag-2 – antagonists of human orexin 1 receptor (OX1R); O43613; OX1R-expressing cells, FRET antagonist read-out; inhibition, % at 6.6 µM; hit rate 1.8% among 330,000; AID 485270; in the data active = inhibition mostly above about 38%, no sharp cut-off; inactive = mostly below about 40%;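 also: 0% = agonist challenge alone and 100% = reference antagonist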
CHO parental Ca – counter-screen: ATP calcium response change in parental CHO cells | hit rate 0.63% among 330,000 | AID 463079 | inhibition, % at 5.6 µM | parental CHO-K1, ATP-induced calcium, Fluo-8 fluorescence;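 active = inhibition above that plate's mean sample inhibition plus 3 SD, cut at about 26% in these data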;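 also: 0% = ATP-challenged DMSO wells and 100% = DMSO wells without ATP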
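Test system: parental CHO cells; detection: calcium-sensitive Fluo-8 fluorescence; evaluation: percent inhibition of calcium signal; also added: ATP as calcium-mobilizing challenge; repeats: one well per compound; control set: ATP-challenged DMSO wells low, unchallenged DMSO wells high; compound: single nominal dose of 5.6 µM per compound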
TAAR1 nonsel count – counter-screen for TAAR1 antagonists: nonselective antagonists; AID 651780; hit rate 77% among 2,400; inhibition, % at 3 µM; counterscreen cell line, calcium fluorescence, antagonist mode; shares compounds with TAAR1 antag; in the data active = inhibition above about 22%;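 also: CHO-Ga16 host cells stimulated with ATP at an EC80 level; 0% = agonist EC80 plus vehicle and 100% = vehicle without agonist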
TAAR1 antag conf – confirmation of human TAAR1 antagonists; shares compounds with TAAR1 antag; TAAR1-expressing cells, fluorescence antagonist read-out; AID 651785; hit rate 40% among 2,400; inhibition, % at 3 µM; in the data active = inhibition above about 49%;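 also: CHO-Ga16 host cells challenged with agonist PEA near its EC80; 0% = agonist at EC80 plus vehicle and 100% = vehicle with no agonist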
Ga16 nonsel ag – counter-screen for TAAR1 antagonists: nonselective Ga16 agonists; hit rate 18% among 2,400; activation, % at 3 µM; Ga16-expressing cells, calcium fluorescence, agonist counterscreen; AID 651953; shares compounds with TAAR1 antag; in the data active = activation above about 12%;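 also: 0% = vehicle wells and 100% = saturating stimulus response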
TAAR1 ag counter – activates human TAAR1 in antagonist counter-screen | shares compounds with TAAR1 antag | hTAAR1 cell line, fluorescence activation, agonist mode | activation, % at 3 µM | hit rate 2% among 2,400 | AID 651955; in the data active = activation above about 37%;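 also: CHO cells stably expressing TAAR1 with calcium dye readout; 0% = DMSO vehicle and 100% = full agonist response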
Numbers without * were called inactive; · = no result shown. This is a sample that favours compounds with a hit; in the whole collection about 4.6% have one here.

SMILES	TAAR1 antag	OX1R antag-1	TAAR1 agonist	GPR7 antag	OX1R antag-2	CHO parental Ca	TAAR1 nonsel count	TAAR1 antag conf	Ga16 nonsel ag	TAAR1 ag counter
COc1ccc(CSc2ccc(-c3nc4ccccn4c3NCc3ccccc3)cc2OC)cc1	71*	-34	18	·	28	-3	30*	48	4	9
CCc1nc2ccc(C(=O)NCCOc3ccc(OC)cc3)cn2c1N(C)Cc1cccs1	62*	·	0	·	·	·	29*	33	5	1
CCOc1ccc(-n2c(SCC(=O)O)nc3sc4c(c3c2=O)CCCC4)cc1	-6	-18	0	-20	-5	-16	·	·	·	·
CN1OC[C@@H]2CN(S(=O)(=O)c3cccc(C(F)(F)F)c3)[C@H](c3ccc(N4CCCCC4)cc3)C[C@@H]21	-16	·	1	·	·	·	·	·	·	·
CCOc1cc(/C=N/NC(N)=O)cc(Br)c1OCC(=O)Nc1cccc2ccccc12	66*	-21	37	0	53	15	31*	55*	14*	17
COc1cccc(CN2CCN(Cc3cccc(Oc4ccccc4)c3)CC2)c1OC	-16	-40	15	-7	9	-24	·	·	·	·
CC(=O)c1ccc(S(=O)(=O)N2CCN(C(=O)C(=O)c3cccc(C(F)(F)F)c3)CC2)cc1	8	·	0	·	·	·	·	·	·	·
C=CC[C@@H](Cc1ccc(F)cc1)C(=O)OC[C@@H]1CCCN1C(=O)[C@H](CC=C)CC(=O)NCCO	-4	-8	14	·	12	-27	·	·	·	·
C=CCN=C1NC(c2ccc(F)cc2)C(C(=O)OC)=C(C)N1C (centres undefined)	-6	·	4	·	·	·	·	·	·	·
Cc1ccc(C2=NS(=O)(=O)N(C)C(C(=O)NCc3ccccc3)=C2)cc1	8	-18	4	-6	1	-7	·	·	·	·
CN(C(=O)COC(=O)c1c2c(nc3ccccc13)/C(=C/c1cccc([N+](=O)[O-])c1)CCC2)C1CCS(=O)(=O)C1 (centres undefined)	13	8	3	-5	14	13	·	·	·	·
COc1ccc(COc2ccsc2C(=O)Nc2ccc(Cl)c(Cl)c2)cc1	-7	-17	2	4	-4	-8	·	·	·	·
CC(C)(C)OC(=O)NCc1ccc(CNC(=O)c2[nH]cnc2C(=O)N[C@@H](Cc2ccccc2)C(=O)OCc2ccccc2)cc1	33	-10	3	-19	10	4	·	·	·	·
O=c1c2ccccc2nc(COc2ccccc2)n1/N=C/c1ccc(O)c(O)c1	68*	-22	10	-13	3	-13	20	35	7	4
O=C1NC(=Nc2ccccc2)S/C1=C\c1cccn1-c1ccccc1	73*	17	4	17	60*	-2	32*	43	3	2
O=C(N[C@H](C(=O)N1CCC[C@H]1C(=O)NCc1ccccc1)C1CCCCC1)c1ccc(Cl)cc1Cl	-11	·	-2	·	·	·	·	·	·	·
CCOC(=O)C1=CC[C@@H](c2ccccc2)C(C#N)(C#N)[C@H]1/C=C/c1ccccc1	41	·	0	·	·	·	·	·	·	·
O=C(CNC(=O)c1ccco1)NCC(=O)OCc1c(F)cccc1Cl	6	-6	0	-15	2	-9	·	·	·	·
COc1cccc(/C=C(/C(=O)OCC(N)=O)c2ccccc2)c1	105*	-8	10	-13	-1	-14	1	-2	2	5
COc1cc(-c2cc(C(=O)Nc3ccc(O)cc3)c3ccccc3n2)cc(OC)c1OC	58*	-16	13	-8	16	4	27*	46	8	11
O=C(NC1CC1)C1=C[C@H](c2csc3ccccc23)C[C@H](OCc2ccc(CO)cc2)O1	58*	-24	34	·	12	-17	26*	44	16*	23
Cc1sc2ncnc(N3CCC(C(=O)Nc4cc(Cl)ccc4Cl)CC3)c2c1C	63*	-34	1	·	36	-19	30*	42	3	0
CC1=CC(C)(C)N2C(=O)C3(NCCc4c3[nH]c3ccccc43)c3cc(C)cc1c32 (centres undefined)	-15	-3	2	8	11	4	·	·	·	·
COc1ccc(-n2nc(C(=O)NCC(=O)Nc3cc(OC)c(OC)c(OC)c3)c3ccccc3c2=O)cc1Cl	64*	2	15	0	58	-13	28*	47	8	6
CCC(=O)N/N=C/c1ccc(-c2ccc([N+](=O)[O-])cc2)o1	-1	-7	0	-4	42	1	·	·	·	·
SMILES	TAAR1 antag	OX1R antag-1	TAAR1 agonist	GPR7 antag	OX1R antag-2	CHO parental Ca	TAAR1 nonsel count	TAAR1 antag conf	Ga16 nonsel ag	TAAR1 ag counter
COC(=O)c1ccc(COc2ccc(/C=C(\C#N)c3nc4ccccc4[nH]3)cc2OC)o1	61*	-1	14	-6	24	2	32*	45	7	7
COc1cc(/C=C2/C(=N)N3C=CSC3=NC2=O)ccc1OCCCOc1ccccc1C	64*	-8	14	13	8	-18	26*	43	4	4
CNC(=O)c1cccc(NC(=O)c2ccccc2OCc2ccccc2)c1	54*	16	22	-9	18	-10	21	37	6	16
Cc1nn(-c2ccccc2)c(C)c1NC(=O)COC(=O)c1ccc(O)cc1O	76*	·	21	1	·	·	29*	55*	10	11
c1ccc2c(c1)CCN(c1ncnc3nc[nH]c13)C2	-8	-7	1	-4	19	-5	·	·	·	·
CCOC(=O)c1cc(-c2ccccc2)n(CC2CC(c3ccc(OC)cc3)=NO2)n1 (centres undefined)	75*	-22	14	4	28	-14	30*	51*	7	8
COc1cccc(N2CCN(c3ncnc4c3cnn4-c3ccc(C)cc3C)CC2)c1	96*	39	4	-11	43*	42*	48*	65*	9	5
CCC(=O)N1CCN(c2ccc(Cl)cc2NC(=O)c2ccc([N+](=O)[O-])o2)CC1	24	-35	7	4	28	-22	·	·	·	·
O=C(CCS(=O)(=O)c1ccccc1)Nc1ccc(-c2nc3ccccc3s2)cc1	9	-19	5	-17	13	-6	·	·	·	·
COC(=O)[C@@]1(Sc2ccc(C)cc2)CC(=O)N(c2ccccc2)[C@@H]1c1ccccc1	95*	·	8	·	·	·	39*	78*	7	8
O=S(=O)(c1ccccc1)N1CCN(c2nc(-c3cccnc3)nc3ccccc23)CC1	69*	·	13	·	·	·	26*	48	10	12
